By IC50 is commonly meant the concentration needed to halve the response being measured.

The nature of one data set: cells. Conditions: Homo sapiens, YY-8103, 48 h.
In data set [1] the test system is SMMC-7721. Put plainly: cells. Conditions: Homo sapiens, SMMC-7721, 48 h.
The target of another data set is Focal adhesion kinase 1 (Homo sapiens, UniProt Q05397). Put plainly: Inhibition of FAK (unknown origin) using Poly(Glu,Tyr) and ATP as substrate measured after 40 mins by Kinase-Glo Plus luminescence assay. (In general: Kinase-Glo measures the ATP left after a reaction by luminescence.)
A short description of data set [2]: Toxicity in BALB/c nude mouse assessed as animal's mortality at 30 mg/kg, ip measured on day 11. Format: organism-based. Conditions: in vivo, 264 h, time 11 day. A digest of the protocol: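 Six-week-old male BALB/c nude mice bearing subcutaneous SMMC7721 xenografts (1.0 × 10⁷ cells); dosing started at mean tumor 25-35 mm³, n = 8 per group. Ip every 3 days in DMSO/propylene glycol/PBS (2:5:3); vehicle 1.0 mL/kg as negative control. Body weight weighed and deaths recorded every 3 days before each dose, through day 19.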

In data set [3] the test system is SMMC-7721. Put plainly: Antitumor activity against human […] cells xenografted in BALB/c nude mouse assessed as tumor size at 30 mg/kg, ip administered for 19 days (reference value: 600.8 mm3). Format: functional. Conditions: time 19 day. An outline of the steps: (§1)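 Male BALB/c nude mice, six weeks old, inoculated s.c. with 1.0 × 10⁷ SMMC7721 cells. Dosing began at mean tumour 25e35 mm³; five randomized groups, n = 8. Solvent DMSO/propylene glycol/PBS 2:5:3 (vehicle 1.0 mL/kg), all given i.p. every 3 days. Tumour size (calipers) and body weight taken before each dose. V = length × width²/2. TGI = [1 − (T−T₀)/(C−C₀)] × 100.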
Background: A xenograft is tissue or cells of one species grown in another, often human tumour cells in immunodeficient mice.

Data set [4] deals with SMMC-7721. Put plainly: Antitumor activity against human […] cells xenografted in BALB/c nude mouse assessed as tumor growth inhibition at 30 mg/kg, ip administered for 19 days. Format: functional. To be noted: SMMC-7721, ip, 456 h, time 19 day, read-out: TGI. A digest of the protocol:
as §1

The nature of data set [5]: Toxicity in BALB/c nude mouse assessed as effect on body weight at 30 mg/kg, ip administered for 19 days. Format: organism-based. To be noted: in vivo, 456 h, time 19 day. An outline of the steps: as §1

The structures appear in SMILES notation.

Sequence of Focal adhesion kinase 1 (Q05397 whole entry): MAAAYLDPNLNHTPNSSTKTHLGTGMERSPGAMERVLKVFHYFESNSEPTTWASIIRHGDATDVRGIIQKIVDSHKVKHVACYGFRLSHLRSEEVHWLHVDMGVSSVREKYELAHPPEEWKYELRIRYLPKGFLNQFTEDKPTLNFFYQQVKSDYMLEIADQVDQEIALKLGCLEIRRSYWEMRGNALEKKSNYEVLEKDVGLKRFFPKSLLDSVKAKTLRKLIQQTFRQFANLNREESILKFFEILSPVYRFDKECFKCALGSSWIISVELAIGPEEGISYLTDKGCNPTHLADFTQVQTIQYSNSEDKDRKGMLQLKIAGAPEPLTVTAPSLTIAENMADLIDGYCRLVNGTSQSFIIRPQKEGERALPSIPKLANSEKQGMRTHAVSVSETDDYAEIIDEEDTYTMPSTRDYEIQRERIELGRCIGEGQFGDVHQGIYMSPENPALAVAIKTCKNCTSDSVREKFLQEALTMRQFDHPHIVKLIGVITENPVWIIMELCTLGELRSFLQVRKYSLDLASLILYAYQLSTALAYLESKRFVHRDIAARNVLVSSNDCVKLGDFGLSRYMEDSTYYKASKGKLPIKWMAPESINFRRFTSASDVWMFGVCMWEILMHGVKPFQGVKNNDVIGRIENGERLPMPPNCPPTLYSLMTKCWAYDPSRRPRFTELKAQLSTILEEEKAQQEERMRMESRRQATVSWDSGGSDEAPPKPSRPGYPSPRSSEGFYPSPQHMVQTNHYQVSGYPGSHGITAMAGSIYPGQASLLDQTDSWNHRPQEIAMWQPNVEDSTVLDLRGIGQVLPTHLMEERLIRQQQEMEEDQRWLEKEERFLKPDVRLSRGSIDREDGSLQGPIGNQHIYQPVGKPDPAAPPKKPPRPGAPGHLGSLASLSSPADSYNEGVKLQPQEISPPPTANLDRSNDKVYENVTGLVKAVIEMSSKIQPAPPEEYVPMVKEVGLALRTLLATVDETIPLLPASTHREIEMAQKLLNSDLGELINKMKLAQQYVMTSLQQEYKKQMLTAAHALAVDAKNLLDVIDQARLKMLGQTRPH

In the case of `COc1cccc(Nc2nc(NCc3cccnc3N(C)S(C)(=O)=O)c3c(F)c[nH]c3n2)c1C`, the results for the concentration for half-maximal inhibition (IC50) in “cells”, in the data set with SMMC-7721 [1] and at Focal adhesion kinase 1 were above 100 µM, above 100 µM and 0.076 µM, respectively.

For `CN(c1ncccc1CNc1nc(Nc2ccc3c(c2)CC(=O)N3)nc2[nH]cc(C#N)c12)S(C)(=O)=O`, the figures for the 50% inhibitory concentration (IC50) in the data set “cells”, in the data set on SMMC-7721 [1] and on Focal adhesion kinase 1 were above 100 µM, above 100 µM and 0.325 µM, respectively.

Turning to `CC(=O)NCc1cccc(Nc2nc(NCc3cccnc3N(C)S(C)(=O)=O)c3c(F)c[nH]c3n2)c1`, the figures for the IC50 in the data set “cells”, in the data set with SMMC-7721 [1] and at Focal adhesion kinase 1 were 20.5 µM, 21.7 µM and 0.023 µM, respectively.

Take `CNC(=O)c1cc(Oc2ccc(NC(=O)Nc3ccc(Cl)c(C(F)(F)F)c3)cc2)ccn1` [SORAFENIB]: the Activity entry in data set [2] was “Non-Toxic”; in the data set with SMMC-7721 [3], 343.4 mm3; in data set [5], “Non-Toxic”. In addition, the inhibition in vivo at 30 mg/kg with SMMC-7721 [4] came to 45.1%.

With `COc1ccc(Nc2nc(NCc3cccnc3N(C)S(C)(=O)=O)c3c(F)c[nH]c3n2)cc1OC`, the IC50 was 18.2 µM in the data set “cells”, 54.8 µM with SMMC-7721 [1] and 0.015 µM at Focal adhesion kinase 1.

In the case of `CN(c1ncccc1CNc1nc(Nc2ccc(F)cc2)nc2[nH]cc(F)c12)S(C)(=O)=O`, the results for the IC50 in the data set “cells”, in the data set on SMMC-7721 [1] and on Focal adhesion kinase 1 were above 100 µM, 27.9 µM and 0.038 µM, respectively.

`CN(c1ncccc1CNc1nc(Nc2cccc(CN)c2)nc2[nH]cc(F)c12)S(C)(=O)=O`: the IC50 in the data set “cells” was above 100 µM; with SMMC-7721 [1], above 100 µM; on Focal adhesion kinase 1, 2.1 µM.

On to `CN(c1ncccc1CNc1nc(Nc2ccc(N3CCOCC3)cc2)nc2[nH]cc(F)c12)S(C)(=O)=O`, for which the half-maximal inhibitory concentration (IC50) was above 100 µM in the data set “cells”, above 100 µM in the data set with SMMC-7721 [1] and 0.026 µM at Focal adhesion kinase 1.

For the compound `CN(c1ncccc1CNc1nc(Nc2ccc3c(c2)CC(=O)N3)nc2[nH]ccc12)S(C)(=O)=O`, the IC50 in the data set “cells” turned out to be 13.6 µM; with SMMC-7721 [1] it was 52.8 µM; at Focal adhesion kinase 1, 0.055 µM.

Turning to `Cc1c[nH]c2nc(Nc3ccc4c(c3)CC(=O)N4)nc(NCc3cccnc3N(C)S(C)(=O)=O)c12`, the half-inhibitory concentration (IC50) in the data set “cells” was found to be 12.4 µM; in the data set with SMMC-7721 [1] it was 18.7 µM; on Focal adhesion kinase 1, 0.064 µM.

Turning to `CN1CCN(c2ccc(Nc3nc(NCc4cccnc4N(C)S(C)(=O)=O)c4c(F)c[nH]c4n3)cc2)CC1`, the IC50 stood at 2.39 µM in “cells”, 13.9 µM in the data set with SMMC-7721 [1] and 0.013 µM on Focal adhesion kinase 1.

Regarding `CN(c1ncccc1CNc1nc(Nc2ccc(F)c(Cl)c2)nc2[nH]cc(F)c12)S(C)(=O)=O`, the concentration for half-maximal inhibition (IC50) in “cells” was 82.5 µM; with SMMC-7721 [1] it was above 100 µM; on Focal adhesion kinase 1 it was 0.041 µM.

For the compound `CNC(=O)c1ccccc1Nc1nc(Nc2cccc(CNC(C)=O)c2)nc2[nH]cc(F)c12`, the results for the half-inhibitory concentration (IC50) in “cells”, in the data set on SMMC-7721 [1] and at Focal adhesion kinase 1 were 1.06 µM, 18.7 µM and 0.014 µM, respectively.

Turning to `CN(c1ncccc1CNc1nc(Nc2ccc3c(c2)CC(=O)N3)ncc1C(F)(F)F)S(C)(=O)=O` [PF-00562271], the Activity result is recorded as “Toxic” in data set [2], 295.9 mm3 with SMMC-7721 [3] and “Non-Toxic” in data set [5]. The inhibition in vivo at 30 mg/kg in the data set with SMMC-7721 [4] is 54.1%.

Regarding `CN(c1ncccc1CNc1nc(Nc2cccc(C#N)c2)nc2[nH]cc(F)c12)S(C)(=O)=O`, the IC50 is above 100 µM in the data set “cells”, above 100 µM in the data set with SMMC-7721 [1] and 0.035 µM at Focal adhesion kinase 1.

As to `CC(=O)Nc1cccc(Nc2nc(NCc3cccnc3N(C)S(C)(=O)=O)c3c(F)c[nH]c3n2)c1`, the 50% inhibitory concentration (IC50) in “cells” was 14.4 µM; in the data set on SMMC-7721 [1] it was 16 µM; on Focal adhesion kinase 1 it was 0.021 µM.

Consider `Cc1cc2c(NCc3cccnc3N(C)S(C)(=O)=O)nc(Nc3ccc4c(c3)CC(=O)N4)nc2[nH]1`, for which the IC50 in “cells” was above 100 µM; with SMMC-7721 [1] it was above 100 µM; on Focal adhesion kinase 1, 12 µM.

Consider `CN(c1ncccc1CNc1nc(Nc2ccc3c(c2)CC(=O)N3)nc2[nH]cc(F)c12)S(C)(=O)=O`, for which the values for the 50% inhibitory concentration (IC50) in the data set “cells”, with SMMC-7721 [1] and at Focal adhesion kinase 1 were 24.1 µM, 73.2 µM and 0.022 µM, respectively.

Turning to `COc1cc(Nc2nc(NCc3cccnc3N(C)S(C)(=O)=O)c3c(F)c[nH]c3n2)cc(OC)c1OC`, the concentration for half-maximal inhibition (IC50) in the data set “cells” was above 100 µM; in the data set on SMMC-7721 [1], above 100 µM; at Focal adhesion kinase 1 it was 0.017 µM.

Consider `CN(c1ncccc1CNc1nc(Nc2ccc3c(c2)CC(=O)N3)nc2[nH]ncc12)S(C)(=O)=O`, for which, at Focal adhesion kinase 1, the concentration for half-maximal inhibition (IC50) stood at 0.206 µM.

On to `CN(c1ncccc1CNc1nc(Nc2ccccc2)nc2[nH]cc(F)c12)S(C)(=O)=O`, for which the IC50 in the data set “cells” was above 100 µM; with SMMC-7721 [1], above 100 µM; at Focal adhesion kinase 1, 0.032 µM.

Regarding `CN(c1ncccc1CNc1nc(Nc2ccc3c(c2)CC(=O)N3)nc2[nH]cc(Cl)c12)S(C)(=O)=O`, the values for the IC50 in “cells”, in the data set on SMMC-7721 [1] and on Focal adhesion kinase 1 were 13.2 µM, 21.9 µM and 0.021 µM, respectively.

As to `COc1cc(N2CCOCC2)ccc1Nc1nc(NCc2cccnc2N(C)S(C)(=O)=O)c2c(F)c[nH]c2n1`, the IC50 in “cells” worked out at 15.4 µM; in the data set on SMMC-7721 [1], 15.3 µM; at Focal adhesion kinase 1, 0.023 µM.

Consider `CNC(=O)c1ccccc1Nc1nc(Nc2ccc3c(c2)CC(=O)N3)nc2[nH]cc(F)c12`, for which the IC50 in the data set “cells” stood at 4.69 µM; in the data set on SMMC-7721 [1], 10 µM; on Focal adhesion kinase 1 it was 0.022 µM.

On to `CNC(=O)c1ccccc1Nc1nc(Nc2ccc(N3CCOCC3)cc2OC)nc2[nH]cc(F)c12`, for which the IC50 in the data set “cells” was found to be 14.2 µM; with SMMC-7721 [1] it was 33.9 µM; on Focal adhesion kinase 1, 0.023 µM.

The values are drawn from ChEMBL document CHEMBL4831494, “Synthesis and evaluation of FAK inhibitors with a 5-fluoro-7H-pyrrolo[2,3-d]pyrimidine scaffold as anti-hepatocellular carcinoma agents” (Eur J Med Chem, 2021).
